Experimental data published in ChEMBL document CHEMBL1155080, “Alpha2-adrenoreceptors profile modulation. 4. From antagonist to agonist behavior” (J Med Chem, 2008).
Active and inactive are the calls of the source. The calls are words filed in the database; no cut-off is given here.

Key:
[1] = biological target: T1, Alpha-2C adrenergic receptor (Homo sapiens) (UniProt P18825); experiment: Intrinsic activity at human recombinant adrenergic Alpha-2C receptor expressed in CHO cells assessed as stimulation of extracellular acidification relative to (-)-noradrenaline; assay type: cell-based
T1 sequence (whole entry): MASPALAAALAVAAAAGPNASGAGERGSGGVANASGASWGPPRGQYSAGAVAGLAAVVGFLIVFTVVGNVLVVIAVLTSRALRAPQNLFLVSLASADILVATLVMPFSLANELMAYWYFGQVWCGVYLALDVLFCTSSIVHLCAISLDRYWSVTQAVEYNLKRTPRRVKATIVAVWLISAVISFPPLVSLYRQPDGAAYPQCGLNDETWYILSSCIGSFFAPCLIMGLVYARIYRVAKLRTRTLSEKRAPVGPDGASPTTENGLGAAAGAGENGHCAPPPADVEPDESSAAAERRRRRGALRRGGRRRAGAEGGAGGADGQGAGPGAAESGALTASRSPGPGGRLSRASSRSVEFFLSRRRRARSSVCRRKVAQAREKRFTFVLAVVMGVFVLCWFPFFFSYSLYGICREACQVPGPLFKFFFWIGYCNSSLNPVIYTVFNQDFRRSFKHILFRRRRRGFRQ
How it was run: (§1)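 Acidification rate was measured by Cytosensor microphysiometry in stably transfected CHO cells (3 × 10⁵ cells/cup, bicarbonate-free DMEM perfusion). Each response is the peak rate change minus the pre-agonist baseline. Emax from concentration-response curves is expressed as a fraction of the (-)-noradrenaline maximum, taken as 1; mean ± SEM, 3-6 experiments.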

[2] = biological target: T2, Alpha-2A adrenergic receptor (Homo sapiens, UniProt P08913); experiment: Displacement of [3H]RS79948-197 from human recombinant adrenergic alpha2A receptor expressed in CHO cells; assay type: cell-based
T2 sequence (P08913 whole entry): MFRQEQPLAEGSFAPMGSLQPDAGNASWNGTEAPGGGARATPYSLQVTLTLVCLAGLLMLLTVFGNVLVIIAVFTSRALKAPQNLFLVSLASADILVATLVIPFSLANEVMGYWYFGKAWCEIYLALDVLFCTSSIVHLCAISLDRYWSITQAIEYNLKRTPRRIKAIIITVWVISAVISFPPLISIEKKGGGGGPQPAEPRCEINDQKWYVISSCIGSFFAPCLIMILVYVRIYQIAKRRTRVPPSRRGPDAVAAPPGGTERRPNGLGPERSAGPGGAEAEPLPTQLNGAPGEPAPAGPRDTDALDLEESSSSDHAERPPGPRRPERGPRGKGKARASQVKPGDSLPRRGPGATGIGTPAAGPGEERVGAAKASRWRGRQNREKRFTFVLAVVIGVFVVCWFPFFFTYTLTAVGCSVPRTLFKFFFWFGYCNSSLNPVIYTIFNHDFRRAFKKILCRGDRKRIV
How it was run: (§2)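 Competition binding on membranes from CHO cells stably expressing each human α2 subtype (1-3 pmol/mg receptor). Assay in 50 mM potassium phosphate, pH 7.4, with 5-10 µg protein. Eight competitor dilutions, 30 min at room temperature, then vacuum filtration and scintillation counting. IC50 by one-site nonlinear regression, converted with Cheng-Prusoff; mean ± SEM, 3-6 experiments.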

[3] = biological target: T3, Alpha-2A adrenergic receptor (Homo sapiens) (UniProt P08913); experiment: (§3) Agonist activity at human recombinant adrenergic alpha2A receptor expressed in CHO cells assessed as stimulation of extracellular acidification; assay type: functional, cell-based
T3 sequence (whole entry): T2 sequence (P08913 whole entry)

[4] = biological target: T4, Alpha-2B adrenergic receptor (Homo sapiens) (UniProt P18089); experiment: (§4) Agonist activity at human recombinant adrenergic alpha2B receptor expressed in CHO cells; assay type: functional, cell-based
T4 sequence (whole entry): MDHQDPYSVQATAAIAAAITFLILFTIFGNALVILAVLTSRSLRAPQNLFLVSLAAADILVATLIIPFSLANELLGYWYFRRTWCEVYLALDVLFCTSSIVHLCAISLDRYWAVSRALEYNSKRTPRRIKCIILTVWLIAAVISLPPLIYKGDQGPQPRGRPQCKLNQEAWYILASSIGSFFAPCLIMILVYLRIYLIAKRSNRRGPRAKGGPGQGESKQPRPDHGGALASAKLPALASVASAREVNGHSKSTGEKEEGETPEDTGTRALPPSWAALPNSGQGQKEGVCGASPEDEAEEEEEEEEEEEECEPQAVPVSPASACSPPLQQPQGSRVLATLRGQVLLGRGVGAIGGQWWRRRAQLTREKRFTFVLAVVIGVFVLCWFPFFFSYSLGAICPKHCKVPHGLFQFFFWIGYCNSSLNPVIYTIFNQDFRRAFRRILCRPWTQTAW
How it was run: (§5)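 Cytosensor microphysiometry. Stable CHO cells were seeded at 3 × 10⁵ cells/cup, grown 24 h at 37 °C/5% CO₂, then perfused with bicarbonate-free DMEM at 100 µL/min. Over 90 s pump cycles, pH was read for 20 s. Response is the peak acidification rate minus the mean of three pre-agonist readings. pEC50 is the concentration giving 50% of maximum; mean ± SEM, 3-6 experiments.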

[5] = biological target: T5, Alpha-2B adrenergic receptor (Homo sapiens, UniProt P18089); experiment: Displacement of [3H]RS79948-197 from human recombinant adrenergic alpha2B receptor expressed in CHO cells; assay type: cell-based; how it was run: as §2
T5 sequence (P18089 whole entry): T4 sequence (whole entry)

[6] = biological target: T6, Alpha-2C adrenergic receptor (Homo sapiens, UniProt P18825); experiment: Displacement of [3H]RS79948-197 from human recombinant adrenergic Alpha-2C receptor expressed in CHO cells; assay type: cell-based; how it was run: as §2
T6 sequence (P18825 whole entry): T1 sequence (whole entry)

[7] = biological target: T6, Alpha-2C adrenergic receptor; experiment: (§6) Agonist activity at human recombinant adrenergic Alpha-2C receptor expressed in CHO cells assessed as stimulation of extracellular acidification; assay type: functional, cell-based; how it was run: as §5
[8] = biological target: T4, Alpha-2B adrenergic receptor (Homo sapiens); experiment: Antagonist activity at human recombinant adrenergic alpha2B receptor expressed in CHO cells; assay type: functional, cell-based
How it was run: (§7)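 Clonidine-curve shift measured by Cytosensor microphysiometry of extracellular acidification in CHO cells stably expressing the individual human α2 subtype. Cells were seeded at 3 × 10⁵ cells/cup for 24 h at 37 °C/5% CO₂ and perfused with bicarbonate-free DMEM at 100 µL/min. A control clonidine concentration-response curve was run, then antagonist was applied ≥30 min before a repeat curve. Kb = M/(EC50 ratio − 1), reported as pKb; 3–6 experiments.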

[9] = biological target: T1, Alpha-2C adrenergic receptor (Homo sapiens); experiment: Antagonist activity at human recombinant adrenergic Alpha-2C receptor expressed in CHO cells; assay type: functional, cell-based; how it was run: as §7
[10] = biological target: T3, Alpha-2A adrenergic receptor (Homo sapiens); experiment: Antagonist activity at human recombinant adrenergic alpha2A receptor expressed in CHO cells; assay type: functional, cell-based; how it was run: as §7
[11] = biological target: T1, Alpha-2C adrenergic receptor (Homo sapiens); experiment: as §6; assay type: functional, cell-based; how it was run: as §5
[12] = species on record: Rattus norvegicus; experiment: Intrinsic activity at adrenergic alpha2 receptor in rat vas deferens relative to clonidine; assay type: tissue-based
[13] = biological target: T4, Alpha-2B adrenergic receptor (Homo sapiens); experiment: Intrinsic activity at human recombinant adrenergic alpha2B receptor expressed in CHO cells relative to (-)-noradrenaline; assay type: cell-based; how it was run: as §1
[14] = biological target: T3, Alpha-2A adrenergic receptor (Homo sapiens); experiment: Intrinsic activity at human recombinant adrenergic alpha2A receptor expressed in CHO cells assessed as stimulation of extracellular acidification relative to (-)-noradrenaline; assay type: cell-based
How it was run: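 Microphysiometry (Cytosensor) of extracellular acidification rate in CHO cells stably expressing human α2A. Cells were seeded at 3 × 10⁵ cells/cup and cultured 24 h at 37 °C, then perfused with bicarbonate-free DMEM at 100 µL/min, with agonist diluted into running medium. Response was taken as the maximum after agonist minus the mean of three pre-agonist readings. Emax is expressed as a fraction of (−)-noradrenaline (=1); 3–6 experiments.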

[15] = Agonist activity at adrenergic alpha2 receptor in rat vas deferens; assay type: functional, tissue-based
[16] = biological target: T5, Alpha-2B adrenergic receptor; experiment: as §4; assay type: functional, cell-based; how it was run: as §5
[17] = biological target: T2, Alpha-2A adrenergic receptor; experiment: as §3; assay type: functional, cell-based

SMILES | Intrinsic activity [1] | Ki [2] [nM] | Activity [3] | Activity [4] | Ki [5] [nM] | Ki [6] [nM] | EC50 [7] [nM] | pKb [8] | pKb [9] | pKb [10] | Activity [11] | Intrinsic activity [12] | Intrinsic activity [13] | Intrinsic activity [14] | EC50 [15] [nM] | EC50 [16] [nM] | EC50 [17] [nM]
CO/N=C/c1ccccc1OC(C)C1=NCCN1 (stereo unspecified) | 0.55 | 661 | inactive | inactive | 1200 | 3090 | 501 |  |  |  |  |  |  |  |  |  | 
c1ccc2c(c1)OCC(C1=NCCN1)O2 (stereo unspecified) |  |  |  |  |  |  |  | 7.16 | 7.92 | 7.73 |  |  |  |  |  |  | 
c1ccc(-c2ccc3c(c2)OCC(C2=NCCN2)O3)cc1 (stereo unspecified) |  | 282 | inactive | inactive | 1660 | 1580 |  |  |  |  | inactive |  |  |  |  |  | 
COC1(C2=NCCN2)COc2cccc(-c3ccccc3)c2O1 (stereo unspecified) |  | 126 | inactive | inactive | 1070 | 245 |  |  |  |  | inactive |  |  |  |  |  | 
CC(Oc1ccccc1)C1=NCCN1 (stereo unspecified) |  | 26.9 |  |  | 166 | 263 |  | 6.2 | 6.85 | 7.01 |  |  |  |  |  |  | 
COC(C)(Oc1ccccc1-c1ccccc1)C1=NCCN1 (stereo unspecified) |  |  | inactive | inactive |  |  |  |  |  |  | inactive |  |  |  |  |  | 
CC(Oc1ccccc1-c1ccccc1)C1=NCCN1 (stereo unspecified) [BIPHENYLINE] | 0.8 |  |  |  |  |  |  |  |  |  |  | 1 | 0.5 | 0.7 | 3.02 |  | 
CC(Oc1ccccc1/C=N/OCc1ccccc1)C1=NCCN1 (stereo unspecified) | 0.5 | 214 | inactive |  | 871 | 676 | 3550 |  |  |  |  |  | 0.8 |  |  | 31600 | 
c1ccc(OC(C2=NCCN2)c2ccccc2)cc1 (stereo unspecified) |  | 93.3 |  |  | 47.9 | 64.6 |  | 6.04 | 6.9 | 6.1 |  |  |  |  |  |  | 
COC1(C2=NCCN2)COc2c(cccc2-c2ccccc2)O1 (stereo unspecified) |  | 257 | inactive |  |  |  |  |  |  |  | inactive |  | 0.5 |  |  | 15800 | 
c1ccc(-c2cccc3c2OCC(C2=NCCN2)O3)cc1 (stereo unspecified) | 0.75 | 724 | inactive |  | 1070 | 832 | 794 |  |  |  |  |  | 0.7 |  |  | 12600 | 
CC(Oc1ccccc1C1CCCCC1)C1=NCCN1 (stereo unspecified) | 0.8 | 74.1 |  |  | 191 | 77.6 | 20.9 |  |  |  |  |  | 0.7 | 0.6 |  | 200 | 79.4
C=CCc1ccccc1OC(C)C1=NCCN1 (stereo unspecified) [ALLYPHENYLINE] | 0.9 |  | inactive | inactive | 339 | 85.1 | 50.1 |  |  | 7.4 |  |  |  |  |  |  | 
CC(Oc1ccccc1C1CCCC1)C1=NCCN1 (stereo unspecified) | 0.75 | 50.1 |  |  | 191 | 26.9 | 10 |  |  |  |  |  | 0.7 | 0.65 |  | 501 | 63.1
c1ccc(-c2ccccc2OC(C2=NCCN2)c2ccccc2)cc1 (stereo unspecified) | 0.7 | 240 |  | inactive | 955 | 204 | 776 |  |  |  |  |  |  | 0.45 |  |  | 1000
c1ccc(-c2cccc3c2OC(C2=NCCN2)CO3)cc1 (stereo unspecified) | 0.4 | 240 | inactive |  | 479 | 692 | 3160 |  |  |  |  |  | 0.45 |  |  | 22400 | 
CC(Oc1ccccc1/C=N/O)C1=NCCN1 (stereo unspecified) | 0.85 | 288 |  |  | 708 | 912 | 126 |  |  |  |  |  | 0.5 | 0.8 |  | 3980 | 501
c1ccc(-c2ccc3c(c2)OC(C2=NCCN2)CO3)cc1 (stereo unspecified) |  | 398 | inactive | inactive | 1000 | 1260 |  |  |  |  | inactive |  |  |  |  |  | 
CCO/N=C/c1ccccc1OC(C)C1=NCCN1 (stereo unspecified) | 0.45 | 417 | inactive | inactive | 447 | 339 | 1000 |  |  |  |  |  |  |  |  |  | 
